According to ChEMBL document CHEMBL3861968, “Neuroactive and Anti-inflammatory Frankincense Cembranes: A Structure-Activity Study” (J Nat Prod, 2016):

Key:
Assay type in all cases: cell-based
[1] = biological target: T1, Heat sensitive channel TRPV3 (Rattus norvegicus) (UniProt Q4QYD9); assay: Activation of rat TRPV3 overexpressed in HEK293 cells assessed as increase in 2-aminoethoxydiphenyl borate-induced intracellular calcium concentration by Fluo-4AM dye-based spectrofluorometry relative to ionomycin
T1 sequence (whole entry): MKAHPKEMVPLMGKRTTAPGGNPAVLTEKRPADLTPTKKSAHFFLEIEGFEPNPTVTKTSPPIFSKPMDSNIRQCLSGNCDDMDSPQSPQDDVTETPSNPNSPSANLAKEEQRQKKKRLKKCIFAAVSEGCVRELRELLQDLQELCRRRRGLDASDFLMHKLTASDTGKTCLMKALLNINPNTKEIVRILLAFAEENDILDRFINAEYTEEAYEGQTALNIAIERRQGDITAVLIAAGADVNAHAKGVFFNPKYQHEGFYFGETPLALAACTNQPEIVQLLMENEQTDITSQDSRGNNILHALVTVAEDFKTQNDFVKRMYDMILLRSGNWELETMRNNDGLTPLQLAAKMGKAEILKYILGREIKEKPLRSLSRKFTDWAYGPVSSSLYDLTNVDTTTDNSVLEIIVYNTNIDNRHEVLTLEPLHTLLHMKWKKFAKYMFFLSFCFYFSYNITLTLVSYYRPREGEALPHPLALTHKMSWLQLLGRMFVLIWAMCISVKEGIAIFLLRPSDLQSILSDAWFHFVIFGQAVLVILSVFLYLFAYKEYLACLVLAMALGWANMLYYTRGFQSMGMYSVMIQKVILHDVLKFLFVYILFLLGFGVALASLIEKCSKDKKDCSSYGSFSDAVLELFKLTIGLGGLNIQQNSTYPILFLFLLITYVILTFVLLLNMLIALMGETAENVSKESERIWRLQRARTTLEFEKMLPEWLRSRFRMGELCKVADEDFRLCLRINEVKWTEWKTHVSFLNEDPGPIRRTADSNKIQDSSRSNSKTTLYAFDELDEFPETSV
Procedure, shortened: (§1)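 Stable rat TRPV3 HEK293 cells in MEM with 10% FBS, 37 °C, 5% CO2. Pre-sensitized with 2-APB (100 μM). Loaded 1 h at room temperature with Fluo-4 AM (4 μM), washed, held in Tyrode's buffer pH 7.4 in a stirred cuvette. Untransfected HEK293 baseline subtracted. EC50 taken from sigmoidal variable-slope fit. Efficacy expressed relative to 4 μM ionomycin. At least triplicate.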

[2] = biological target: T2, Heat sensitive channel TRPV3 (Rattus norvegicus, UniProt Q4QYD9); assay: Antagonist activity at rat TRPV3 overexpressed in HEK293 cells assessed as inhibition of thymol-induced increase in intracellular Ca2+ levels preincubated for 5 mins prior to thymol-stimulation by Fluo-4AM dye-based spectrofluorometry
T2 sequence (Q4QYD9 whole entry): T1 sequence (whole entry)
Procedure, shortened: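 Compounds added 5 min before thymol (100 μM). Thymol-alone response taken as 100%. IC50 of inhibition of the [Ca2+]i rise taken from sigmoidal variable-slope fit. At least triplicate. ANOVA with Bonferroni.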

[3] = Inhibition of TNFalpha-induced NFkappaB activation in mouse NIH-3T3 cells expressing NFkappaB (unknown origin) preincubated for 15 mins followed by TNFalpha addition measured after 6 hrs by luciferase reporter gene assay; conditions: NIH3T3
[4] = biological target: T2, Heat sensitive channel TRPV3; assay: Activation of rat TRPV3 overexpressed in HEK293 cells assessed as increase in 2-aminoethoxydiphenyl borate-induced intracellular calcium concentration by Fluo-4AM dye-based spectrofluorometry; procedure, shortened: as §1
[5] = biological target: T3, Transient receptor potential cation channel subfamily V member 3 (Mus musculus, UniProt Q8K424); assay: Agonist activity at mouse YFP-tagged TRPV3 expressed in HEK293 cells assessed as increase in calcium influx by Fluo-2-AM dye based microscopic analysis
T3 sequence (Q8K424 whole entry): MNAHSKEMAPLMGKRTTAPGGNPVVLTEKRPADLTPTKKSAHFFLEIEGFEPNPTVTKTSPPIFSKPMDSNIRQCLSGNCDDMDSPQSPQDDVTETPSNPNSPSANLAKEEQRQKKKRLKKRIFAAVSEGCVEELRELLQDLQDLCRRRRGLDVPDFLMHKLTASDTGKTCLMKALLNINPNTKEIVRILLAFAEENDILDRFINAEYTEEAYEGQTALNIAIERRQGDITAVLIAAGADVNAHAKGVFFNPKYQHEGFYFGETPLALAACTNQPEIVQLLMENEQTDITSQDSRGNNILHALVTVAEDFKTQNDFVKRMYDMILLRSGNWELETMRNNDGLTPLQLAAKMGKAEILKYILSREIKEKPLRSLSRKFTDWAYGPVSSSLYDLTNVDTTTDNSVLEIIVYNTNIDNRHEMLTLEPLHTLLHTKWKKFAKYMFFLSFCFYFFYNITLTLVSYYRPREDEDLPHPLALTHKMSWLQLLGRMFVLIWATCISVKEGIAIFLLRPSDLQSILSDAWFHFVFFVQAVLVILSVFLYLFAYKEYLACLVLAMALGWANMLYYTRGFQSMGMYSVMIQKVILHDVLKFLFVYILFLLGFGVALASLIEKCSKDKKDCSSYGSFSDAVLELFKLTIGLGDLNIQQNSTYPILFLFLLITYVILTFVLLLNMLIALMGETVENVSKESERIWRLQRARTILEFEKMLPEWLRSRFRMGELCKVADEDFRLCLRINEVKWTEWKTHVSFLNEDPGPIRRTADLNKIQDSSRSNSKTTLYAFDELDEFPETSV

Structure (SMILES) | Emax [1] [%] | IC50 [2] [µM] | IC50 [3] [µM] | EC50 [4] [µM] | EC50 [5] [µM]
CC(=O)O[C@H]1CC[C@@]2(C)O[C@H]2CC/C(C)=C/C[C@]2(C(C)C)CC[C@@]1(C)O2 | 31.6 | 21.1 | > 50 | 8.6 | 
C/C1=C\C[C@]2(C(C)C)CC[C@@](C)(O2)[C@H](O)CC/C(C)=C/CC1 | 38 | 12.3 | > 50 | 7.3 | 
C/C1=C\C[C@]2(C(C)C)CC[C@@](C)(O2)[C@@H](OC(=O)Cc2ccccc2)CC/C(C)=C/CC1 | 25.6 | 21.7 | 22.4 | 1.2 | 
C/C1=C\C[C@]2(C(C)C)CC[C@@](C)(O2)[C@@H](O)CC/C(C)=C/CC1 [INCENSOLE] | 65.1 | 2.1 | > 50 | 2.1 | 
C/C1=C\C[C@]2(C(C)C)CC[C@@](C)(O2)C(=O)CC/C(C)=C/CC1 |  |  | > 50 |  | 
C/C1=C\CC/C(C)=C/C[C@](O)(C(C)C)CC/C(C)=C/CC1 | 62.4 | 0.15 | > 50 | 0.17 | 
C/C1=C\CC[C@]2(C)O[C@@H]2C[C@]2(C(C)C)CC[C@@](C)(O2)[C@@H](O)CC1 | 27.2 | > 100 | > 50 | 25.4 | 
CC(=O)O[C@H]1CC/C(C)=C/CC[C@]2(C)O[C@@H]2C[C@]2(C(C)C)CC[C@@]1(C)O2 | 57.7 | 13.2 | > 50 | 8.8 | 
NC(=O)c1sc(-c2ccsc2)cc1N |  |  | 7.9 |  | 
Cc1ccc(C(C)C)c(O)c1 [THYMOL] | 49.4 |  |  | 29 | 
CCCCCCCCC(=O)O[C@H]1CC/C(C)=C/CC/C(C)=C/C[C@]2(C(C)C)CC[C@@]1(C)O2 |  |  | 35.5 |  | 
CC1=C2CC/C(C)=C/CC[C@]3(C)O[C@@H]3CC/C(C)=C/[C@@H]2OC1 |  |  | > 50 |  | 
C/C1=C\C[C@]2(C(C)C)CC[C@@](C)(O2)[C@@H](OC(=O)/C=C/c2ccccc2)CC/C(C)=C/CC1 |  |  | > 50 |  | 
CC1=C2CC/C(C)=C/CC[C@]3(C)O[C@@H]3CC/C(C)=C/[C@@H]2OC1=O | 21.3 | > 100 | > 50 | 30.1 | 
CC(=O)O[C@H]1CC/C(C)=C/CC/C(C)=C/C[C@]2(C(C)C)CC[C@@]1(C)O2 | 43.4 | 2.2 | > 50 | 1.4 | 16
C/C1=C\C[C@]2(C(C)C)CC[C@@](C)(O2)[C@@H](OC(=O)c2ccccc2)CC/C(C)=C/CC1 |  |  | > 50 |  | 
